{"source": "ChEMBL document CHEMBL2440010", "about": "“Click chemistry based synthesis of dopamine D4 selective receptor ligands for the selection of potential PET tracers” (Bioorg Med Chem Lett, 2013)", "key": {"[1]": {"assay": "Displacement of [3H]ketanserin from 5-HT2 in pig cerebral cortex", "format": "tissue-based, Sus scrofa"}, "[2]": {"assay": "Displacement of [3H]WAY100635 from 5-HT1A in pig cerebral cortex", "format": "tissue-based, Sus scrofa", "outline": "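Porcine cortical membranes were used with selective radioligands: [3H]WAY100635 for 5-HT1A, [3H]ketanserin for 5-HT2 and [3H]prazosin for α1. Ki values were taken from two to four independent experiments, each run in triplicate.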"}, "D(4) dopamine receptor": {"target": "T1, D(4) dopamine receptor (Homo sapiens, UniProt P21917)", "T1 sequence (P21917 whole entry)": "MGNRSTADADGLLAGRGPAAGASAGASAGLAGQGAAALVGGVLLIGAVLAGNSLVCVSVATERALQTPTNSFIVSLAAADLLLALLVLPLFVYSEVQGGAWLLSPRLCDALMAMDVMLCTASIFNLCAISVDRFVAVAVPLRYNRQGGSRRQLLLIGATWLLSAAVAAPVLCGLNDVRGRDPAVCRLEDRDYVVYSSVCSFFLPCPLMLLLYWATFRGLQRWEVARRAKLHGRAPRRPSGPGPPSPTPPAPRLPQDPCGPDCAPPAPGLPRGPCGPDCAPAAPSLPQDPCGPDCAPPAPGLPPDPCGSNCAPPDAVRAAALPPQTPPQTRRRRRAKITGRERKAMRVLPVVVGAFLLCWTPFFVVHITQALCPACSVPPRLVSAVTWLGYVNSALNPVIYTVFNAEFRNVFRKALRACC", "assay": "Displacement of [3H]spiperone from human D4.4 receptor expressed in CHO cells", "format": "cell-based", "outline": "(§1)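 Competition binding against [3H]spiperone on cloned human receptors (D2long, D2short, D3, D4.4) stably expressed in CHO cells. Ki values were taken from two to four independent experiments, each run in triplicate.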"}, "D(3) dopamine receptor": {"target": "D(3) dopamine receptor (Homo sapiens, UniProt P35462)", "sequence (P35462 whole entry)": "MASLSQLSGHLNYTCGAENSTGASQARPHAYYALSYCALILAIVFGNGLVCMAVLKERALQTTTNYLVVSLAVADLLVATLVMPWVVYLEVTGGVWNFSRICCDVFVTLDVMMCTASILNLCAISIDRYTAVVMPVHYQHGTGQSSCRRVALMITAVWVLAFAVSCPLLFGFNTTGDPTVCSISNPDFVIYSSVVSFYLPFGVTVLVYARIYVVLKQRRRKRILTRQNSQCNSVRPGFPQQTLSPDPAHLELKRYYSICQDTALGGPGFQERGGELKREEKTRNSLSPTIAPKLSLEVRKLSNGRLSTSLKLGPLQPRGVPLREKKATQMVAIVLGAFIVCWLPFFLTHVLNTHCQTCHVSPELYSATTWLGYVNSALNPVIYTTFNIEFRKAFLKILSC", "assay": "Displacement of [3H]spiperone from human D3 receptor expressed in CHO cells", "format": "cell-based", "outline": "as §1"}, "D(2) dopamine receptor [3]": {"target": "T2, D(2) dopamine receptor (Homo sapiens, UniProt P14416)", "T2 sequence (P14416 whole entry)": "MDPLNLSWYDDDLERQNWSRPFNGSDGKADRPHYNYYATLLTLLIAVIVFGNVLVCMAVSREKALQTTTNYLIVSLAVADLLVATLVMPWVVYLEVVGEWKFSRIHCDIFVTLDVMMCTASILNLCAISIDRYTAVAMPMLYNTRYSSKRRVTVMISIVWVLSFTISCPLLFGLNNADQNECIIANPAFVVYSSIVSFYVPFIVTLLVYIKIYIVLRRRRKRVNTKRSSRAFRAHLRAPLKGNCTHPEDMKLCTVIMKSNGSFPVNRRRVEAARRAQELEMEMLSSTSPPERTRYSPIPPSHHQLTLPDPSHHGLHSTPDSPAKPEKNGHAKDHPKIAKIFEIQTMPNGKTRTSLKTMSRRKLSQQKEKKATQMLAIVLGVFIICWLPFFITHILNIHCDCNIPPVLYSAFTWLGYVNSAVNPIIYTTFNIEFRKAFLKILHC", "assay": "Displacement of [3H]spiperone from human D2long receptor expressed in CHO cells", "format": "cell-based", "outline": "as §1"}, "D(2) dopamine receptor [4]": {"target": "T2, D(2) dopamine receptor", "assay": "Displacement of [3H]spiperone from human D2short receptor expressed in CHO cells", "format": "cell-based", "outline": "as §1"}, "D(1A) dopamine receptor": {"target": "D(1A) dopamine receptor (Sus scrofa, UniProt P50130)", "sequence (P50130 whole entry)": "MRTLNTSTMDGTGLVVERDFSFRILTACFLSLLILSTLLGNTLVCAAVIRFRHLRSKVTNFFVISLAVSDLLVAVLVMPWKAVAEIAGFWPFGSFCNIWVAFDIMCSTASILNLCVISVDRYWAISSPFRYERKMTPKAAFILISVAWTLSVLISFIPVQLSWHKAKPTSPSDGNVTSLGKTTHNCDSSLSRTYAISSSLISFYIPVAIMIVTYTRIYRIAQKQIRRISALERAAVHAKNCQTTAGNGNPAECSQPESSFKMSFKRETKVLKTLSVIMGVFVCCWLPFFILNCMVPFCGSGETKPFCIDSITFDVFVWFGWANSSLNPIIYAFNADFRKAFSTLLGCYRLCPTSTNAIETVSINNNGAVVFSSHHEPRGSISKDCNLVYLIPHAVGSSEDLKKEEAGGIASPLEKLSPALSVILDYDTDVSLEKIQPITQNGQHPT", "assay": "Displacement of [3H]SCH23390 from D1 receptor in pig striatal membrane", "format": "cell membranes, Striatum", "outline": "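D1 binding on porcine striatal membrane preparations, displacing the D1-selective antagonist [3H]SCH23390. Ki values were taken from two to four independent experiments, each run in triplicate.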"}, "[5]": {"target": "T3, D(4) dopamine receptor (Homo sapiens) (UniProt P21917)", "T3 sequence (whole entry)": "T1 sequence (P21917 whole entry)", "assay": "Partial agonist activity at human D4.4 receptor expressed in CHO10001 cells assessed as [3H]thymidine incorporation preincubated at 63 nM for 20 hrs before [3H]thymidine addition by mitogenesis assay", "format": "cell-based"}, "[6]": {"target": "T3, D(4) dopamine receptor (Homo sapiens)", "assay": "Antagonist activity at human D4.4 receptor expressed in CHO10001 cells assessed as [3H]thymidine incorporation preincubated at 63 nM for 20 hrs before [3H]thymidine addition by mitogenesis assay", "format": "cell-based"}}, "note": "Active and inactive are the calls of the source. The calls are words filed in the database; no cut-off is given here.", "data": [{"smiles": "COc1ccccc1N1CCN(Cc2cn(CCCCCCF)nn2)CC1", "values": [{"measurement": "Ki", "setting": "[1]", "result": 6400, "unit": "nM"}, {"measurement": "Ki", "setting": "[2]", "result": 54, "unit": "nM"}, {"measurement": "Ki", "setting": "D(4) dopamine receptor", "result": 20, "unit": "nM"}, {"measurement": "Ki", "setting": "D(3) dopamine receptor", "result": 800, "unit": "nM"}, {"measurement": "Ki", "setting": "D(2) dopamine receptor [3]", "result": 460, "unit": "nM"}, {"measurement": "Ki", "setting": "D(2) dopamine receptor [4]", "result": 560, "unit": "nM"}, {"measurement": "Ki", "setting": "D(1A) dopamine receptor", "result": 26000, "unit": "nM"}]}, {"smiles": "COc1ccccc1N1CCN(Cc2cn([C@@H]3O[C@H](CO)[C@@H](O)[C@H](O)[C@H]3F)nn2)CC1", "values": [{"measurement": "Ki", "setting": "[1]", "result": 38000, "unit": "nM"}, {"measurement": "Ki", "setting": "[2]", "result": 12000, "unit": "nM"}, {"measurement": "Ki", "setting": "D(4) dopamine receptor", "result": 500, "unit": "nM"}, {"measurement": "Ki", "setting": "D(3) dopamine receptor", "result": 17000, "unit": "nM"}, {"measurement": "Ki", "setting": "D(2) dopamine receptor [3]", "result": 23000, "unit": "nM"}, {"measurement": "Ki", "setting": "D(2) dopamine receptor [4]", "result": 42000, "unit": "nM"}, {"measurement": "Ki", "setting": "D(1A) dopamine receptor", "result": 54000, "unit": "nM"}]}, {"smiles": "COc1ccccc1N1CCN(Cc2cn(-c3ccc(OCCCOCCF)cc3)nn2)CC1", "values": [{"measurement": "Ki", "setting": "[1]", "result": 9000, "unit": "nM"}, {"measurement": "Ki", "setting": "[2]", "result": 480, "unit": "nM"}, {"measurement": "Ki", "setting": "D(4) dopamine receptor", "result": 16, "unit": "nM"}, {"measurement": "Ki", "setting": "D(3) dopamine receptor", "result": 2900, "unit": "nM"}, {"measurement": "Ki", "setting": "D(2) dopamine receptor [3]", "result": 440, "unit": "nM"}, {"measurement": "Ki", "setting": "D(2) dopamine receptor [4]", "result": 770, "unit": "nM"}, {"measurement": "Ki", "setting": "D(1A) dopamine receptor", "result": 3600, "unit": "nM"}]}, {"smiles": "COc1ccccc1N1CCN(Cc2cn(CCOCCOCCOCCF)nn2)CC1", "values": [{"measurement": "Ki", "setting": "[1]", "result": 18000, "unit": "nM"}, {"measurement": "Ki", "setting": "[2]", "result": 770, "unit": "nM"}, {"measurement": "Ki", "setting": "D(4) dopamine receptor", "result": 680, "unit": "nM"}, {"measurement": "Ki", "setting": "D(3) dopamine receptor", "result": 7600, "unit": "nM"}, {"measurement": "Ki", "setting": "D(2) dopamine receptor [3]", "result": 8300, "unit": "nM"}, {"measurement": "Ki", "setting": "D(2) dopamine receptor [4]", "result": 4700, "unit": "nM"}, {"measurement": "Ki", "setting": "D(1A) dopamine receptor", "result": 60000, "unit": "nM"}]}, {"smiles": "COc1ccccc1N1CCN(Cc2cn(-c3ccc(OCCF)cc3)nn2)CC1", "values": [{"measurement": "Activity", "setting": "[5]", "result": 27, "unit": "%"}, {"measurement": "Ki", "setting": "[1]", "result": 10000, "unit": "nM"}, {"measurement": "Ki", "setting": "[2]", "result": 420, "unit": "nM"}, {"measurement": "Ki", "setting": "D(4) dopamine receptor", "result": 14, "unit": "nM"}, {"measurement": "Ki", "setting": "D(3) dopamine receptor", "result": 17000, "unit": "nM"}, {"measurement": "Ki", "setting": "D(2) dopamine receptor [3]", "result": 1600, "unit": "nM"}, {"measurement": "Ki", "setting": "D(2) dopamine receptor [4]", "result": 18000, "unit": "nM"}, {"measurement": "Ki", "setting": "D(1A) dopamine receptor", "result": 45000, "unit": "nM"}]}, {"smiles": "COc1ccccc1N1CCN(Cc2cn(CCOCCOCCF)nn2)CC1", "values": [{"measurement": "Ki", "setting": "[1]", "result": 23000, "unit": "nM"}, {"measurement": "Ki", "setting": "[2]", "result": 870, "unit": "nM"}, {"measurement": "Ki", "setting": "D(4) dopamine receptor", "result": 150, "unit": "nM"}, {"measurement": "Ki", "setting": "D(3) dopamine receptor", "result": 5100, "unit": "nM"}, {"measurement": "Ki", "setting": "D(2) dopamine receptor [3]", "result": 7700, "unit": "nM"}, {"measurement": "Ki", "setting": "D(2) dopamine receptor [4]", "result": 3400, "unit": "nM"}, {"measurement": "Ki", "setting": "D(1A) dopamine receptor", "result": 30000, "unit": "nM"}]}, {"smiles": "COc1ccccc1N1CCN(Cc2cn(-c3ccc(OCCCOC4O[C@H](CO)[C@@H](O)[C@H](O)[C@H]4F)cc3)nn2)CC1", "note": "(stereo not given in full)", "values": [{"measurement": "Ki", "setting": "[1]", "result": 7800, "unit": "nM"}, {"measurement": "Ki", "setting": "[2]", "result": 650, "unit": "nM"}, {"measurement": "Ki", "setting": "D(4) dopamine receptor", "result": 32, "unit": "nM"}, {"measurement": "Ki", "setting": "D(3) dopamine receptor", "result": 5700, "unit": "nM"}, {"measurement": "Ki", "setting": "D(2) dopamine receptor [3]", "result": 4100, "unit": "nM"}, {"measurement": "Ki", "setting": "D(2) dopamine receptor [4]", "result": 1500, "unit": "nM"}, {"measurement": "Ki", "setting": "D(1A) dopamine receptor", "result": 16000, "unit": "nM"}]}, {"smiles": "COc1ccccc1N1CCN(Cc2cn(-c3ccc(OCCOCCOCCF)cc3)nn2)CC1", "values": [{"measurement": "Ki", "setting": "[1]", "result": 8200, "unit": "nM"}, {"measurement": "Ki", "setting": "[2]", "result": 560, "unit": "nM"}, {"measurement": "Ki", "setting": "D(4) dopamine receptor", "result": 100, "unit": "nM"}, {"measurement": "Ki", "setting": "D(3) dopamine receptor", "result": 200, "unit": "nM"}, {"measurement": "Ki", "setting": "D(2) dopamine receptor [3]", "result": 2700, "unit": "nM"}, {"measurement": "Ki", "setting": "D(2) dopamine receptor [4]", "result": 2900, "unit": "nM"}, {"measurement": "Ki", "setting": "D(1A) dopamine receptor", "result": 43000, "unit": "nM"}]}, {"smiles": "COc1ccccc1N1CCN(Cc2cn([C@@H]3O[C@H](CF)[C@@H](O)[C@H](O)[C@H]3O)nn2)CC1", "values": [{"measurement": "Ki", "setting": "[2]", "result": 18000, "unit": "nM"}, {"measurement": "Ki", "setting": "D(4) dopamine receptor", "result": 340, "unit": "nM"}, {"measurement": "Ki", "setting": "D(2) dopamine receptor [3]", "result": 24000, "unit": "nM"}, {"measurement": "Ki", "setting": "D(2) dopamine receptor [4]", "result": 51000, "unit": "nM"}, {"measurement": "Ki", "setting": "D(1A) dopamine receptor", "result": 77000, "unit": "nM"}]}, {"smiles": "COc1ccccc1N1CCN(Cc2cn(-c3ccc(OCCCF)cc3)nn2)CC1", "values": [{"measurement": "Activity", "setting": "[6]", "result": "Active"}, {"measurement": "Ki", "setting": "[2]", "result": 420, "unit": "nM"}, {"measurement": "Ki", "setting": "D(4) dopamine receptor", "result": 5.1, "unit": "nM"}, {"measurement": "Ki", "setting": "D(3) dopamine receptor", "result": 2800, "unit": "nM"}, {"measurement": "Ki", "setting": "D(2) dopamine receptor [3]", "result": 340, "unit": "nM"}, {"measurement": "Ki", "setting": "D(2) dopamine receptor [4]", "result": 520, "unit": "nM"}, {"measurement": "Ki", "setting": "D(1A) dopamine receptor", "result": 38000, "unit": "nM"}]}, {"smiles": "COc1ccccc1N1CCN(Cc2cn(CCOCCF)nn2)CC1", "values": [{"measurement": "Ki", "setting": "[1]", "result": 27000, "unit": "nM"}, {"measurement": "Ki", "setting": "[2]", "result": 240, "unit": "nM"}, {"measurement": "Ki", "setting": "D(4) dopamine receptor", "result": 23, "unit": "nM"}, {"measurement": "Ki", "setting": "D(3) dopamine receptor", "result": 1700, "unit": "nM"}, {"measurement": "Ki", "setting": "D(2) dopamine receptor [3]", "result": 1600, "unit": "nM"}, {"measurement": "Ki", "setting": "D(2) dopamine receptor [4]", "result": 750, "unit": "nM"}]}]}
